What was measured:
[1] = Dissociation constant (pKa); assay type: physicochemical
Mus musculus [2] = species: Mus musculus; assay: Compound was evaluated for protection against tachycardia in mice; assay type: functional
Summary of the method: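 Mice given test agent, then chloroform-induced tachycardia (modified Lawson method); efficacy scored as percentage of mice protected at each dose. Doses stepped ≥0.15 log unit up/down to give low, medium and high protection incidence; ED50 (mmol/kg) by Berkson logit chi-square method.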

[3] = Partition coefficient (logP); assay type: physicochemical; settings: octanol/water
Summary of the method: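 1-Octanol/water partition by titration: 10–40 mL aqueous test compound (1 mM) with 4–25 mL 1-octanol, stirred vigorously, titrated with 0.1 N NaOH; apparent pKa′ calculated, from which partition coefficient obtained.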

[4] = Compound was evaluated for -Log [fraction ionized x ED50 (protection)]; assay type: ADME
Mus musculus [5] = species: Mus musculus; assay: Compound was evaluated for ataxia in mice; assay type: functional
[6] = Therapeutic index is the ratio of ED50 (ataxia) to ED50 (protection) in mice; settings: mouse; read-out: TI

| pKa [1] | logP [3] | p[BH+50] [4] | Structure (SMILES) | ED50 (Mus musculus [2]) | ED50 (Mus musculus [5]) | selectivity ratio [6] |
| --- | --- | --- | --- | --- | --- | --- |
| 10.2 | 2.95 | 0.89 | CCN(CC)CCCCCC(=O)Nc1c(C)cccc1C | 130 µmol/kg | 670 µmol/kg | 5.2 |
| 8.71 | 0.84 | 0.62 | Cc1cccc(C)c1NC(=O)CC(C)N (configuration not stated) | 250 µmol/kg | 1640 µmol/kg | 6.6 |
| 7.93 | 2.73 | 0.88 | CCN(CC)C(C)C(=O)Nc1c(C)cccc1C (configuration not stated) | 170 µmol/kg | 130 µmol/kg | 0.8 |
| 9.96 | 2.42 | 0.92 | CCN(CC)CCCCC(=O)Nc1c(C)cccc1C | 120 µmol/kg | 660 µmol/kg | 5.5 |
| 9.36 | 1.08 | 0.45 | Cc1cccc(C)c1NC(=O)CCC(C)N (configuration not stated) | 360 µmol/kg | 2660 µmol/kg | 7.4 |
| 8.75 | 0.62 | 0.16 | Cc1cccc(C)c1NC(=O)CCN | 720 µmol/kg | 2300 µmol/kg | 3.2 |
| 9.81 | 1.02 | 0.51 | Cc1cccc(C)c1NC(=O)CCCCN | 310 µmol/kg | 1810 µmol/kg | 5.8 |
| 7.33 | 1.53 | 0.94 | Cc1cccc(C)c1NC(=O)C(C)N(C)C (configuration not stated) | 250 µmol/kg | 200 µmol/kg | 0.8 |
| 9.87 | 2.66 | 0.68 | CCN(CC)C(C)CCC(=O)Nc1c(C)cccc1C (configuration not stated) | 210 µmol/kg | 1150 µmol/kg | 5.5 |
| – | – | 0.88 | CCN(CC)CC(=O)Nc1c(C)cccc1C [LIDOCAINE] | 210 µmol/kg | 180 µmol/kg | – |
| 7.54 | 0.76 | 0.5 | Cc1cccc(C)c1NC(=O)C(C)N (configuration not stated) [TOCAINIDE] | 550 µmol/kg | 760 µmol/kg | 1.4 |
| 10.1 | 1.29 | 0.57 | Cc1cccc(C)c1NC(=O)CCCCCN | 270 µmol/kg | 2070 µmol/kg | 7.7 |
| 10.2 | 3.48 | 1.4 | CCN(CC)CCCCCCC(=O)Nc1c(C)cccc1C | 40 µmol/kg | 830 µmol/kg | 21 |
| 9.79 | 1.41 | 0.72 | Cc1cccc(C)c1NC(=O)CCCC(C)N (configuration not stated) | 190 µmol/kg | 1170 µmol/kg | 6.2 |
| 9.03 | 2.63 | 1.31 | CCN(CC)C(C)CC(=O)Nc1c(C)cccc1C (configuration not stated) | 50 µmol/kg | 90 µmol/kg | 1.8 |
| 7.42 | 0.45 | 0.37 | Cc1cccc(C)c1NC(=O)CN [GLYCINEXYLIDIDE] | 840 µmol/kg | 620 µmol/kg | 0.7 |
| 9.52 | 2.06 | 0.86 | CCN(CC)CCCC(=O)Nc1c(C)cccc1C | 140 µmol/kg | 760 µmol/kg | 5.4 |
| 9.35 | 0.71 | 0.1 | Cc1cccc(C)c1NC(=O)CCCN | 800 µmol/kg | 3250 µmol/kg | 4.1 |
| 8.83 | 2.21 | 0.9 | CCN(CC)CCC(=O)Nc1c(C)cccc1C | 130 µmol/kg | 210 µmol/kg | 1.6 |
| 10.1 | 2.64 | 1 | CCN(CC)C(C)CCCC(=O)Nc1c(C)cccc1C (configuration not stated) | 100 µmol/kg | 790 µmol/kg | 7.9 |

Reference: ChEMBL document CHEMBL1121654, “New antiarrhythmic agents. 6. Quantitative structure-activity relationships of aminoxylidides” (J Med Chem, 1981)
